NPY-Y2 PAM-ag: human NPY-Y2 potentiation or agonism, primary screen; 220,000 tested, 0.45% active; activation, % at 3.6 µM; P49146; cells expressing NPY-Y2, potentiator/agonist read-out; in the data active means activation above about 27%;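 further: cells stimulated with NPY near EC25 plus isoproterenol at EC100; 0% = vehicle plus submaximal agonist and 100% = vehicle plus saturating agonist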
Target sequence (P49146 whole entry, looked up): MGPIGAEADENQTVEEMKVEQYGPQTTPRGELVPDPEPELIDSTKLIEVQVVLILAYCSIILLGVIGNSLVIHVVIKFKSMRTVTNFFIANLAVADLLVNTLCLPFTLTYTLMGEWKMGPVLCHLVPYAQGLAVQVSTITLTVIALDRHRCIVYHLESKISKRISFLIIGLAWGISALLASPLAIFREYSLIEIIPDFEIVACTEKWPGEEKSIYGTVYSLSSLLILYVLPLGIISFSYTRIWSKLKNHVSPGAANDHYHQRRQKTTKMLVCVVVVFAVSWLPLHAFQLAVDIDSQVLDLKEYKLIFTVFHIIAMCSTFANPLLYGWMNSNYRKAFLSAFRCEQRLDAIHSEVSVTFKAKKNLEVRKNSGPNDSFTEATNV
NPY1 pot ag: human NPY-Y1 potentiation or agonism, primary screen. P25929. NPY-Y1 expressing cells, potentiator/agonist activation. activation, % at 3.6 µM. 220,000 tested, 0.37% active; in the data active means activation above about 33%, passing the limit was not always enough;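 further: cells stimulated with NPY at EC10 then isoproterenol at EC100; 0% = low agonist plus stimulus and 100% = saturating agonist plus stimulus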
INS promoter inh: TRM-6 insulin promoter activity inhibition; inhibition, % at 2 µM; TRM-6 cells, insulin promoter-eGFP reporter, imaging; reporter expression induced with tamoxifen; 130,000 tested, 0.9% active;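 active means inhibition above the mean plus 3 SD, with well images judged a real hit on visual review, cut at about 60% in these data, passing the limit was not always enough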
Ins promoter up: MIN6 insulin promoter up-regulation; MIN6 insulin promoter-GFP reporter, high-content imaging; active compounds read high; z-score at 5 µM; 190,000 tested, 0.3% active; AID 1625;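 active means z-score above 3 at 5 µM with at least 500 cells counted in the well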
NPY-Y2 antag: NPY-Y2 (human) receptor antagonism; P49146; NPY-Y2 expressing cells, antagonist mode; inhibition, % at 2.7 µM; 140,000 tested, 0.99% active; AID 793; in the data active means inhibition above about 17%;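 further: 0% = vehicle with agonist challenge and 100% = reference antagonist with challenge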
NPY-Y1 antag: antagonists of human neuropeptide Y receptor Y1; P25929; HEK293-CNG Y1 cells, membrane potential fluorescence; NPY at EC95, then isoproterenol; inhibition, % at 3.6 µM; 200,000 tested, 1% active; AID 1040;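 active means inhibition above the campaign mean inhibition of all tested compounds plus 3 SD, cut at about 20% in these data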;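 further: 0% = DMSO wells given NPY plus isoproterenol and 100% = isoproterenol alone without NPY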
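System: HEK293 cells with Y1 receptor plus CNG channel / Probe or stimulus: NPY 25 nM then isoproterenol 1 µM plus Ro 20-1724 25 µM / Compound: one concentration, 3.6 µM, in 0.4% DMSO / Schedule: compound incubation 1 h at room temperature, readout 45 min post-stimulation / Measured by: membrane potential fluorescence / Read-out: % inhibition of NPY effect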
* hit, by the source's call. Most compounds without a hit are left out; they make up all but 2.5% or so of the library.

Screening CC(C)c1nnc(NC(=O)CCC(=O)N2CCN(C3c4ccccc4-c4ccccc43)CC2)s1 returned NPY-Y2 PAM-ag 2.2, NPY1 pot ag -0.1, Ins promoter up 0.17, NPY-Y2 antag 10.1 and NPY-Y1 antag 6.5.
Screening Cc1oc(-c2ccccc2F)nc1CN1CCC(C(=O)NC2CCCc3ccccc32)CC1 (configuration not stated) returned NPY-Y2 PAM-ag -20.8, NPY1 pot ag 0.3, INS promoter inh 85.7*, Ins promoter up -0.76, NPY-Y2 antag 11.8 and NPY-Y1 antag 6.1.
`CCOC(=O)C1(CCOC)CCN(C(C)CCc2ccc(OC)cc2)CC1` (configuration not stated) gave NPY-Y2 PAM-ag -19.5, NPY1 pot ag -5.3, Ins promoter up -0.51 and NPY-Y1 antag 6.7.
Screening CCOC(=O)c1ccc(NC(=O)Cn2nnc(-c3ccccc3F)n2)cc1 returned NPY-Y2 PAM-ag -2.7, NPY1 pot ag -11.6, INS promoter inh -11.1, Ins promoter up -1.1, NPY-Y2 antag 5.1 and NPY-Y1 antag 3.4.
Screening CS(=O)(=O)N(CC(=O)NCCSCc1cccc(Cl)c1)c1ccc2c(c1)OCO2 returned NPY-Y2 PAM-ag 6.0, NPY1 pot ag 1.3, INS promoter inh -30.8, Ins promoter up -0.03, NPY-Y2 antag 2.0 and NPY-Y1 antag 0.5.
Screening Oc1c(/C=N/Nc2cccc3cccnc23)ccc2ccccc12 returned NPY-Y2 PAM-ag -14.2, NPY1 pot ag -8.6, INS promoter inh 73.3*, Ins promoter up -0.13, NPY-Y2 antag 0.2 and NPY-Y1 antag -0.6.
CCOC(=O)c1sc2nc(C)nc(NCCc3ccccn3)c2c1C was read as NPY-Y2 PAM-ag 3.0, NPY1 pot ag -7.4, INS promoter inh 94.4*, Ins promoter up -0.6 and NPY-Y1 antag -0.5.
For Cc1csc2c(N3CCN(C(=O)c4ccc(C(C)(C)C)cc4)CC3)ncnc12 the results were NPY-Y2 PAM-ag -9.7, NPY1 pot ag -26.4 and Ins promoter up -0.53.
`CS(=O)(=O)NCCCNc1c(Cl)cccc1[N+](=O)[O-]` gave NPY-Y2 PAM-ag -0.7, NPY1 pot ag 20.6, INS promoter inh 74.1*, Ins promoter up 0.36, NPY-Y2 antag 2.6 and NPY-Y1 antag -1.2.
Screening O=C(N/N=C/c1cccc([N+](=O)[O-])c1)c1cc(-c2ccc3c4c(cccc24)CC3)n[nH]1 returned NPY-Y2 PAM-ag 23.9, NPY1 pot ag 1.8, Ins promoter up 0.06, NPY-Y2 antag -0.3 and NPY-Y1 antag -4.6.
CCOC(=O)C1CCN(C(=O)CSc2n[nH]c(=O)[nH]c2=O)CC1 was read as NPY-Y2 PAM-ag 1.5, NPY1 pot ag -23.1, INS promoter inh 81.5*, Ins promoter up 0.3, NPY-Y2 antag -0.1 and NPY-Y1 antag 7.2.
For C=CCn1c(SCc2c(C)noc2C)nc2sc(C)c(C)c2c1=O the results were NPY-Y2 PAM-ag -26.5, NPY1 pot ag -14.7, INS promoter inh 13.3, NPY-Y2 antag 17.5* and NPY-Y1 antag 21.1*.
For Cc1ccc(-c2nnc(Nc3ccc4c(c3)OCO4)c3ccccc23)cc1S(=O)(=O)NC(C)C the results were NPY-Y2 PAM-ag -15.0, NPY1 pot ag -8.9, INS promoter inh 28.6, Ins promoter up -0.66, NPY-Y2 antag 0.7 and NPY-Y1 antag 3.9.
Cc1cccc(N2CCN(C(=O)C(C)C)CC2)c1C was read as NPY-Y2 PAM-ag -3.3, NPY1 pot ag -6.2, INS promoter inh 78.6*, Ins promoter up 0.12, NPY-Y2 antag 3.7 and NPY-Y1 antag 11.3.
N#CC(C#N)=C1C=CC=CN1/C(=C\c1ccco1)C(=O)c1ccc(-c2ccccc2)cc1 was read as NPY-Y2 PAM-ag -10.7, NPY1 pot ag -48.4, Ins promoter up -1.19, NPY-Y2 antag 7.4 and NPY-Y1 antag 2.2.
For Cc1nnc(-c2cnn(C)c2N)n1Cc1cccc(Cl)c1 the results were NPY-Y2 PAM-ag 15.2, NPY1 pot ag -1.7, INS promoter inh 89.3*, Ins promoter up 0.62, NPY-Y2 antag 0.3 and NPY-Y1 antag 12.4.
`Oc1c(/C=C/C=C/C=Nc2ccccc2)sc(=S)n1Cc1ccccc1` gave NPY-Y2 PAM-ag -26.1, NPY1 pot ag 16.1 and Ins promoter up 3.27*.
Screening Cc1ccc(NC(=O)COC(=O)Cn2cnc3c2c(=O)n(C)c(=O)n3C)cc1Cl returned NPY-Y2 PAM-ag 0.7, NPY1 pot ag 2.3, Ins promoter up -0.19 and NPY-Y1 antag 1.5.
For COc1ccc(CC(=O)Nc2nc3ccccc3[nH]2)cc1 the results were NPY-Y2 PAM-ag -6.4, NPY1 pot ag 6.6 and Ins promoter up -0.76.
CCOC(=O)c1cnc2ccc(C)cc2c1NCCO was read as NPY-Y2 PAM-ag 7.1, NPY1 pot ag -0.6, INS promoter inh -200.0, NPY-Y2 antag -0.5 and NPY-Y1 antag 3.9.
O=c1c2ccccc2nc(/C=C/c2cccc([N+](=O)[O-])c2)n1CCO was read as NPY-Y2 PAM-ag 4.9, NPY1 pot ag -19.8, INS promoter inh -17.9, Ins promoter up -0.44, NPY-Y2 antag 1.8 and NPY-Y1 antag -6.2.
Cc1[nH]c2ccccc2c1C(=O)C(=O)NCc1ccco1 was read as NPY-Y2 PAM-ag 11.6, NPY1 pot ag 8.7, INS promoter inh -58.3, Ins promoter up -0.2 and NPY-Y1 antag -3.0.
For CCCn1c(N)c(C(=O)CSc2nc(C)cs2)c(=O)[nH]c1=O the results were NPY-Y2 PAM-ag -29.0, NPY1 pot ag -16.4, INS promoter inh 76.9*, Ins promoter up -0.39, NPY-Y2 antag 2.4 and NPY-Y1 antag -5.0.
`COc1ccc(NC(=O)CSc2nnc(-c3cccs3)n2C)cc1OC` gave NPY-Y2 PAM-ag 9.3, NPY1 pot ag -3.9, INS promoter inh -15.4, Ins promoter up 3.55*, NPY-Y2 antag 2.0 and NPY-Y1 antag -2.9.
For c1ccc(C2=Nn3c(nnc3-c3n[nH]c4c3CCC4)SC2)cc1 the results were NPY-Y2 PAM-ag -13.6, NPY1 pot ag -30.8, Ins promoter up 0.77, NPY-Y2 antag -2.7 and NPY-Y1 antag 9.1.
`O=C1CC(=C(c2ccccc2)c2ccccc2)C(=O)N1CCN1CCN(c2cccc(Cl)c2)CC1` gave NPY-Y2 PAM-ag -11.2, NPY1 pot ag -14.9, INS promoter inh 15.5, Ins promoter up 0.69, NPY-Y2 antag 7.8 and NPY-Y1 antag 10.1.
`CN(C)C(=O)C1C2NC(=S)N(c3cccc(Cl)c3)C1(C)Oc1ccc(Cl)cc12` (configuration not stated) gave NPY-Y2 PAM-ag 28.7*, NPY1 pot ag 51.5*, INS promoter inh -6.7, Ins promoter up 3.51* and NPY-Y1 antag -9.2.
CCOc1ccc(-c2c(C#N)c(N)nc3sc(C(=O)c4ccccc4)c(N)c23)cc1 was read as NPY-Y2 PAM-ag -23.9, NPY1 pot ag 0.7 and Ins promoter up 9.11*.
O=C(CSc1nnnn1C1CCCCC1)NCc1cccs1 was read as NPY-Y2 PAM-ag -0.5, NPY1 pot ag 0.2, INS promoter inh 5.0 and NPY-Y1 antag 1.0.
